The values below come from ChEMBL document CHEMBL4270661 (Bioorg Med Chem, 2018).

Series [1] has as its target T1, Tubulin (Homo sapiens) (UniProt P68371+Q9H4B7+P0DPH7+P68366+Q13509+Q71U36+P04350+Q3ZCM7+P07437+P68363+Q9BQE3+Q6PEY2+Q13885+Q9BVA1+Q9BUF5). In words: Inhibition of [3H]-colchicine binding to tubulin (unknown origin) at 5 uM relative to control. The class given is protein-complex assay.
Series [2] can be described thus: Resistance index, ratio of IC50 for human SKOV3-MDR1-M6/6 cells to IC50 for human SKOV3 cells. The class given is functional. The essentials: (§1)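 Relative resistance (Rr): IC50 in resistant line divided by IC50 in isogenic parental line, from 48 h SRB assays (HeLa WT βIII vs HeLa; SK-OV-3/MDR-1-6/6 vs SK-OV-3).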
In series [3] the test system is HeLa. Briefly: Antiproliferative activity against human HeLa cells after 48 hrs by sulforhodamine B assay. The class given is functional, cell-based. An outline of the steps: (§2)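 SRB assay: cells plated at set densities, left 24 h to attach and grow, then exposed in triplicate wells to a concentration range for 48 h (DMSO vehicle). Cells fixed, protein stained with SRB. Cells kept at 37 °C, 5% CO2.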
For orientation: The SRB assay estimates cell density from bound dye.

In series [4] the target is T1, Tubulin (Homo sapiens). In words: Inhibition of [3H]-colchicine binding to tubulin (unknown origin) at 0.5 uM relative to control. The class given is protein-complex assay.
Series [5] has as its system MDA-MB-435. Briefly: Antiproliferative activity against human MDA-MB-435 cells after 48 hrs by sulforhodamine B assay. The format is functional, cell-based. To be noted: MDA-MB-435, 48 h. An outline of the steps: as §2
Series [6] is described as follows: Resistance index, ratio of IC50 for human HeLa cells expressing wild type beta3 tubulin to IC50 for human HeLa cells. The class given is functional. The essentials: as §1
Series [7] is described as follows: Induction of microtubule depolymerization in rat A10 cells assessed as cellular microtubule loss incubated for 18 hrs by DAPI staining-based indirect immunofluorescence assay. The class given is cell-based. To be noted: A10, 18 h.
Series [8] is described as follows: Antiproliferative activity against human SKOV3-MDR1-M6/6 cells after 48 hrs by sulforhodamine B assay. The format is functional. To be noted: SKOV3-MDR1-M6/6, 48 h. An outline of the steps:
as §2

Another series has as its system SK-OV-3. Briefly: Antiproliferative activity against human SKOV3 cells after 48 hrs by sulforhodamine B assay. The format is functional, cell-based. The note with it: SK-OV-3, 48 h. The essentials: as §2
Series [9] deals with HeLa. Briefly: Antiproliferative activity against human HeLa cells expressing wild type beta3 tubulin after 48 hrs by sulforhodamine B assay. The format is functional, cell-based. The essentials:
as §2

Series [10] has as its system Mus musculus. In words: Toxicity in athymic Foxn1nu/Foxn1nu mouse xenografted with human MDA-MB-435 cells assessed as occurence of neurological side effects at 75 mg/kg, ip, administered on day 1,2,3,4,7,9 and 11. The class given is organism-based. The note with it: in vivo. In general terms: A xenograft is tissue or cells of one species grown in another, often human tumour cells in immunodeficient mice.

Series [11] deals with Mus musculus. Briefly: Toxicity in athymic Foxn1nu/Foxn1nu mouse xenografted with human MDA-MB-435 cells assessed as body weight loss at 75 mg/kg, ip, administered on day 1,2,3,4,7,9 and 11. To be noted: in vivo. The class given is organism-based. An outline of the steps:
(§3)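 Female athymic nude mice bearing bilateral MDA-MB-435 flank tumors, 10 tumors per group, given 75 mg/kg ip (PBS, <5% solvent). Individual body weights tracked through the trial as percent change, mean ± SEM, vs untreated controls.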

Series [12] relates to MDA-MB-231. In words: Antitumor activity against human MDA-MB-231 cells xenografted in athymic Foxn1nu/Foxn1nu mouse assessed as tumor growth inhibition at 75 mg/kg, ip, administered on day 1,2,3,8,9 and 10. The class given is functional, organism-based.
Series [13] concerns MDA-MB-435. In words: Antitumor activity against human MDA-MB-435 cells xenografted in athymic Foxn1nu/Foxn1nu mouse assessed as tumor growth inhibition at 75 mg/kg, ip, administered on day 1,2,3,4,7,9 and 11. The class given is functional, organism-based. An outline of the steps:
(§4)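 Female athymic nude mice, 6 weeks old, bilateral flank implants of MDA-MB-435 tumor fragments. Grouped at ~200 mm³ (5 mice, 10 tumors per group), randomized. 75 mg/kg ip per dose, stock in ethanol or water diluted in PBS (<5% solvent), vs untreated controls. Caliper volume (width × length × height), tumor mass at trial end (day 15), mean ± SEM.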

In series [14] the test system is NCI/ADR-RES. Briefly: Antitumor activity against p-gp expressing human NCI/ADR-RES cells xenografted in athymic Foxn1nu/Foxn1nu mouse assessed as tumor growth inhibition at 75 mg/kg, ip administered on day 1,3 and 5 measured on day 9. The class given is functional, organism-based. An outline of the steps: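 Female athymic nude mice, bilateral flank NCI/ADR-RES (Pgp-expressing) tumor transplants, 8-9 tumors per group. […] Caliper tumor volume, mean ± SEM, compared on day 9 when the trial was stopped.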

In series [15] the test system is Mus musculus. Briefly: Toxicity in athymic Foxn1nu/Foxn1nu mouse xenografted with human MDA-MB-435 cells assessed as body weight loss at 75 mg/kg, ip, administered on day 1,2,3,4 and 9. The class given is organism-based. The note with it: in vivo. An outline of the steps: as §3
Series [16] has as its system Mus musculus. Briefly: Toxicity in athymic Foxn1nu/Foxn1nu mouse xenografted with human MDA-MB-435 cells assessed as occurence of neurological side effects at 75 mg/kg, ip, administered on day 1,2,3,4 and 9. The note with it: in vivo. The format is organism-based.
Series [17] deals with MDA-MB-435. Briefly: Antitumor activity against human MDA-MB-435 cells xenografted in athymic Foxn1nu/Foxn1nu mouse assessed as tumor growth inhibition at 75 mg/kg, ip, administered on day 1,2,3,4 and 9. The class given is functional, organism-based. The essentials:
as §4

Series [18] relates to NCI/ADR-RES. To be noted: Homo sapiens, 10 mg/kg.
The test system of series [19] is MDA-MB-231. In words: Antitumor activity against human MDA-MB-231 cells xenografted in athymic Foxn1nu/Foxn1nu mouse assessed as tumor growth inhibition at 10 mg/kg, ip, administered on day 1,2,3,8,9 and 10. The format is functional, organism-based.

Active and inactive are the calls of the source. The rule behind the calls is not given here.

In the case of `COc1ccc(N(C)c2nc(C)nc3ccn(CC(C)C)c23)cc1.Cl`, the figures for the inhibition on Tubulin (Homo sapiens) [1] and on Tubulin (Homo sapiens) [4] were 95% and 67%, respectively. Moreover, the “Ratio IC50” value is listed as 1 in series [2] and 0.9 in series [6]. The IC50 (in general, the concentration that gives 50% inhibition) in the series on HeLa [3] came out at 26 nM; in the series with MDA-MB-435 [5], 39 nM; in series [8] it was 25 nM; in the series with SK-OV-3, 26 nM; in the series with HeLa [9] it was 23 nM. Besides, the EC50 (in general, the midpoint of the concentration-response curve) in [7] was found to be 55 nM.

With `COc1ccc2c(c1)CCCN2c1nc(C)nc2ccn(C)c12.Cl`, the inhibition (commonly the relative decrease from the control value, in per cent) was 98% on Tubulin (Homo sapiens) [1] and 72% on Tubulin (Homo sapiens) [4]. The “Ratio IC50” value in series [2] amounted to 1.1; in series [6] it was 1.2. The concentration for half-maximal inhibition (IC50) in the series with HeLa [3] amounted to 27 nM; with MDA-MB-435 [5], 21 nM; in series [8], 31.5 nM; in the series with SK-OV-3, 30 nM; in the series on HeLa [9], 33 nM. Also, the EC50 in series [7] was 39 nM.

Take `CCCn1ccc2nc(C)nc(N(C)c3ccc(OC)cc3)c21.Cl`: the Activity entry in the series on Mus musculus [10] and with Mus musculus [11] was “Non-Toxic” throughout. The inhibition at Tubulin (Homo sapiens) [1] is 97%; at Tubulin (Homo sapiens) [4], 86%. Besides, the TGI entry in the series with MDA-MB-231 [12], in the series with MDA-MB-435 [13] and with NCI/ADR-RES [14] was “Active” throughout. The “Ratio IC50” value stood at 1.4 in [2] and 0.9 in [6]. Besides, the IC50 in the series with HeLa [3] stood at 5.9 nM; with MDA-MB-435 [5] it was 9 nM; in series [8], 7 nM; in the series with SK-OV-3, 5 nM; in the series on HeLa [9], 5.1 nM. In addition, the EC50 in series [7] worked out at 20 nM.

`COc1ccc2c(c1)CCCN2c1nc(C)nc2cc[nH]c12` yielded an inhibition on Tubulin (Homo sapiens) [1] of 70%. For the same compound, the EC50 in series [7] is 230 nM.

For the compound `COc1ccc(N(C)c2nc(C)nc3ccn(C)c23)cc1.Cl`, the inhibition at Tubulin (Homo sapiens) [1] came to 99%; on Tubulin (Homo sapiens) [4] it was 79%. Besides, the “Ratio IC50” value in series [2] was 1.2; in series [6], 0.9. For the same compound, the Activity entry is given as “Non-Toxic” in the series with Mus musculus [15] and “Toxic” in the series with Mus musculus [16]. Besides, the IC50 with HeLa [3] was 5 nM; in the series on MDA-MB-435 [5] it was 4.3 nM; in series [8], 6 nM; in the series on SK-OV-3, 5.2 nM; in the series on HeLa [9] it was 4.3 nM. The TGI entry in the series on MDA-MB-435 [17] was “Active”. Also, the EC50 in series [7] is 7.4 nM.

Take `CCCCn1ccc2nc(C)nc(N(C)c3ccc(OC)cc3)c21.Cl`: the figures for the inhibition on Tubulin (Homo sapiens) [1] and on Tubulin (Homo sapiens) [4] were 96% and 82%, respectively. Moreover, the results for the “Ratio IC50” value in series [2] and in series [6] were 1.2 and 0.7, respectively. The IC50 with HeLa [3] stood at 14 nM; in the series on MDA-MB-435 [5] it was 27 nM; in series [8] it was 15 nM; in the series on SK-OV-3, 13 nM; in the series on HeLa [9], 10 nM. Also, in [7], the EC50 came out at 32 nM.

`COc1ccc(Nc2nc(C)nc3cc[nH]c23)cc1` displayed an inhibition on Tubulin (Homo sapiens) [1] of 5.8%. The EC50 in series [7] was > 10000 nM.

Turning to `CC(=O)O[C@H]1C(=O)[C@@]2(C)[C@H]([C@H](OC(=O)c3ccccc3)[C@]3(O)C[C@H](OC(=O)[C@H](O)[C@@H](NC(=O)c4ccccc4)c4ccccc4)C(C)=C1C3(C)C)[C@]1(OC(C)=O)CO[C@@H]1C[C@@H]2O` [PACLITAXEL], the TGI result in the series with NCI/ADR-RES [18] was “inactive”. Also, the TGI entry in the series with MDA-MB-231 [19] is “Active”. In the series on SK-OV-3, this compound yielded an IC50 of 5 nM.

On Tubulin (Homo sapiens) [1], `COc1ccc(Nc2nc(C)nc3cc[nH]c23)c(OC)c1` gave an inhibition of 0%. In series [7], the EC50 is > 10000 nM.

As for `COc1ccc(Nc2nc(C)nc3ccn(C)c23)cc1`, the inhibition at Tubulin (Homo sapiens) [1] was 4.2%. Further, the EC50 in series [7] was > 10000 nM.

Turning to `COc1ccc(Nc2nc(C)nc3ccn(C)c23)c(OC)c1`, the inhibition on Tubulin (Homo sapiens) [1] worked out at 14%. For the same compound, the EC50 in series [7] is > 10000 nM.

`COc1ccc(N(C)c2nc(C)nc3cc[nH]c23)cc1` had an inhibition at Tubulin (Homo sapiens) [1] of 60%. For the same compound, in series [7], the EC50 worked out at 1200 nM.

For the compound `COc1ccc(/C=C\c2cc(OC)c(OC)c(OC)c2)cc1O` [COMBRETASTATIN A4], the concentration giving a half-maximal response (EC50) in series [7] is 9.8 nM. In series [8], this compound yielded an IC50 of 7 nM.

As to `COc1ccc(N(C)c2nc(C)nc3ccn(C(C)C)c23)cc1.Cl`, the figures for the inhibition on Tubulin (Homo sapiens) [1] and on Tubulin (Homo sapiens) [4] were 92% and 60%, respectively. Further, the entries for the “Ratio IC50” value in series [2] and in [6] were 1.9 and 0.6, respectively. Besides, the IC50 worked out at 32 nM with HeLa [3]; 21 nM in the series with MDA-MB-435 [5]; 58 nM in [8]; 31 nM in the series with SK-OV-3; 20 nM with HeLa [9]. Also, the EC50 in series [7] was found to be 42 nM.

Take `CCn1ccc2nc(C)nc(N(C)c3ccc(OC)cc3)c21`: the inhibition on Tubulin (Homo sapiens) [1] amounted to 96%; on Tubulin (Homo sapiens) [4], 79%. The “Ratio IC50” value is 1.1 in series [2] and 0.8 in series [6]. In addition, the IC50 in the series on HeLa [3] was determined as 17 nM; in the series on MDA-MB-435 [5], 10.8 nM; in [8], 19.3 nM; in the series on SK-OV-3, 17 nM; with HeLa [9] it was 14 nM. In addition, in series [7], the EC50 is 28 nM.
